Results as given in ChEMBL document CHEMBL1221267, “Synthesis, in vitro and in vivo evaluation of 3-arylisoquinolinamines as potent antitumor agents” (Bioorg Med Chem Lett, 2010).
pIC50: −log10 of the molar value.

Assays:
OVCAR-3 = assay: Antitumor activity against human OVCAR-3 by sulforhodamine B assay; format: functional, cell-based
Outline: (§1)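 Human tumour lines from ATCC; growth inhibition by sulforhodamine B staining, absorbance read at 530 nm; IC50 taken as the drug concentration inhibiting cell growth by 50%, calculated by curve fitting.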

SK-MEL-28 = assay: Antitumor activity against human SK-MEL-28 by sulforhodamine B assay; format: functional, cell-based; outline: as §1
SNB-19 = assay: Antitumor activity against human SNB19 by sulforhodamine B assay; format: functional, cell-based; outline: as §1
HCT-116 [1] = assay: Antitumor activity against human HCT116 by sulforhodamine B assay; format: functional, cell-based; outline: as §1
MDA-MB-231 = assay: Antitumor activity against human MDA-MB-231 by sulforhodamine B assay; format: functional, cell-based; outline: as §1
CAKI-1 = assay: Antitumor activity against human Caki1 by sulforhodamine B assay; format: functional, cell-based; outline: as §1
PC-3 = assay: Antitumor activity against human PC3 by sulforhodamine B assay; format: functional, cell-based; outline: as §1
PANC-1 = assay: Antitumor activity against human PANC1 by sulforhodamine B assay; format: functional, cell-based; outline: as §1
HCT-15 [2] = assay: Antitumor activity against human paclitaxel-resistant HCT15 by sulforhodamine B assay; format: functional, cell-based; outline: as §1
HCT-116 [3] = assay: Resistant index, ratio of IC50 for paclitacel-resistant human HCT15 cells to IC50 for human HCT116 cells; format: functional
Outline: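 Index computed as IC50 in HCT-15 divided by IC50 in HCT 116, both from sulforhodamine B growth inhibition with absorbance at 530 nm.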

HCT-15 [4] = assay: Antitumor activity against paclitaxel-resistant human HCT15 cells xenografted in BALB/c mouse assessed as tumor growth inhibition at 10 mg/kg, ip qd thrice a week from day 10 to day 29; format: functional; settings: HCT-15, ip, route intraperitoneal
Outline: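 Female athymic BALB/c nu/nu mice, six weeks old, received 1 × 10^6 paclitaxel-resistant HCT-15 cells in 0.2 ml RPMI subcutaneously in the right flank. Once tumors were in range, mice were assigned to groups. Dosing was 10 mg/kg/day ip in 5% Cremophor plus 5% ethanol in PBS, three times weekly, days 10–29. Tumor diameters were measured by caliper every 3–5 days. Body weight was monitored.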

HCT-15 [5] = assay: Cell cycle arrest in human HCT15 cells assessed as accumulation at S phase at 1 nM after 24 hrs using propidium iodide staining by flow cytometry; format: functional
Outline: (§2)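 HCT-15 cells plated at about 10^6 per 100-mm dish, grown 24 h, then given fresh medium with compound. Harvested by trypsinization at 24 h and 48 h, fixed in 70% ethanol, stained with 0.2% NP-40, RNase A (30 µg/ml) and propidium iodide (50 µg/ml) in phosphate–citrate buffer pH 7.2. DNA content by flow cytometry, at least 20,000 cells per analysis.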

HCT-15 [6] = assay: Cell cycle arrest in human HCT15 cells assessed as accumulation at G2/M phase at 1 nM after 48 hrs using propidium iodide staining by flow cytometry; format: functional; outline: as §2
HCT-15 [7] = assay: Cell cycle arrest in human HCT15 cells assessed as accumulation at sub-G1 phase at 10 nM after 48 hrs using propidium iodide staining by flow cytometry; format: functional; outline: as §2
HCT-15 [8] = assay: Cell cycle arrest in human HCT15 cells assessed as accumulation at S phase at 10 nM after 48 hrs using propidium iodide staining by flow cytometry; format: functional; outline: as §2
HCT-15 [9] = assay: Cell cycle arrest in human HCT15 cells assessed as accumulation at G2/M phase at 1 nM after 24 hrs using propidium iodide staining by flow cytometry; format: functional; outline: as §2
Mus musculus [10] = assay: Toxicity in BALB/c mouse at 10 mg/kg, ip qd thrice a week from day 10 to day 29; format: organism-based; design: dose 10 mg/kg, route intraperitoneal; settings: in vivo
Outline: (§3)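 Female athymic BALB/c nu/nu mice, six weeks old, carrying subcutaneous right-flank HCT-15 xenografts (1×10^6 cells in 0.2 ml RPMI). Dosed 10 mg/kg/day ip three times weekly, days 10–29, in 5% Cremophor/5% ethanol in PBS; vehicle-only controls. Body weight monitored alongside caliper tumour measurements every 3–5 days.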

HCT-15 [11] = assay: Cell cycle arrest in human HCT15 cells assessed as accumulation at sub-G1 phase at 1 nM after 24 hrs using propidium iodide staining by flow cytometry; format: functional; outline: as §2
HCT-15 [12] = assay: Cell cycle arrest in human HCT15 cells assessed as accumulation at G0/G1 phase at 1 nM after 24 hrs using propidium iodide staining by flow cytometry; format: functional; outline: as §2
HCT-15 [13] = assay: Cell cycle arrest in human HCT15 cells assessed as accumulation at S phase at 10 nM after 24 hrs using propidium iodide staining by flow cytometry; format: functional; outline: as §2
HCT-15 [14] = assay: Cell cycle arrest in human HCT15 cells assessed as accumulation at G0/G1 phase at 10 nM after 48 hrs using propidium iodide staining by flow cytometry; format: functional; outline: as §2
HCT-15 [15] = assay: Cell cycle arrest in human HCT15 cells assessed as accumulation at sub-G1 phase at 10 nM after 24 hrs using propidium iodide staining by flow cytometry; format: functional; outline: as §2
HCT-15 [16] = assay: Cell cycle arrest in human HCT15 cells assessed as accumulation at G0/G1 phase at 1 nM after 48 hrs using propidium iodide staining by flow cytometry; format: functional; outline: as §2
HCT-15 [17] = assay: Cell cycle arrest in human HCT15 cells assessed as accumulation at G0/G1 phase at 10 nM after 24 hrs using propidium iodide staining by flow cytometry; format: functional; outline: as §2
Mus musculus [18] = assay: Toxicity in BALB/c mouse assessed as change in body weight at 10 mg/kg, ip qd thrice a week from day 10 to day 29; format: organism-based; design: dose 10 mg/kg, route intraperitoneal; settings: in vivo; outline: as §3
HCT-15 [19] = assay: Cell cycle arrest in human HCT15 cells assessed as accumulation at G2/M phase at 10 nM after 48 hrs using propidium iodide staining by flow cytometry; format: functional; outline: as §2
HCT-15 [20] = assay: Cell cycle arrest in human HCT15 cells assessed as accumulation at sub-G1 phase at 1 nM after 48 hrs using propidium iodide staining by flow cytometry; format: functional; outline: as §2
HCT-15 [21] = assay: Cell cycle arrest in human HCT15 cells assessed as accumulation at G2/M phase at 10 nM after 24 hrs using propidium iodide staining by flow cytometry; format: functional; outline: as §2

Compound	pIC50 (OVCAR-3)	pIC50 (SK-MEL-28)	pIC50 (SNB-19)	pIC50 (HCT-116 [1])	pIC50 (MDA-MB-231)	pIC50 (CAKI-1)	pIC50 (PC-3)	pIC50 (PANC-1)	also measured
Cc1cccc(-c2cc3ccc(C)cc3c(N)n2)c1	6.54	6.30	6.28	6.55	6.68	6.36	6.15	6.16	–
Cc1ccc2cc(-c3ccc4c(c3)OCO4)nc(N)c2c1	6.64	6.38	6.42	6.74	6.82	6.89	6.60	6.43	–
CC(=O)O[C@H]1C(=O)[C@@]2(C)[C@H]([C@H](OC(=O)c3ccccc3)[C@]3(O)C[C@H](OC(=O)[C@H](O)[C@@H](NC(=O)c4ccccc4)c4ccccc4)C(C)=C1C3(C)C)[C@]1(OC(C)=O)CO[C@@H]1C[C@@H]2O [PACLITAXEL]	–	–	–	–	–	–	–	–	inhibition in vivo at 10 mg/kg (HCT-15 [4]): 48.8%; Ratio IC50 (HCT-116 [3]): 70
COc1cccc(-c2cc3ccc(N(C)C)cc3c(N)n2)c1.Cl	7.85	7.49	7.49	7.77	7.68	7.66	7.72	7.72	Activity (HCT-15 [5]): 29.02%; Activity (HCT-15 [6]): 17.2%; pIC50 (HCT-15 [2]): 7.82; Activity (HCT-15 [7]): 24.76%; Activity (HCT-15 [8]): 18.59%; Activity (HCT-15 [9]): 20.2%; Activity (Mus musculus [10]): Non-toxic; Activity (HCT-15 [11]): 0.9%; Activity (HCT-15 [12]): 50.78%; Activity (HCT-15 [13]): 21.28%; Activity (HCT-15 [14]): 68.67%; Activity (HCT-15 [15]): 19.6%; inhibition in vivo at 10 mg/kg (HCT-15 [4]): 69.2%; Activity (HCT-15 [16]): 59.52%; Activity (HCT-15 [17]): 62.51%; Ratio IC50 (HCT-116 [3]): 0.88; Activity (Mus musculus [18]): Non-toxic; Activity (HCT-15 [19]): 12.74%; Activity (HCT-15 [20]): 3.78%; Activity (HCT-15 [21]): 16.21%
COc1cccc(-c2cc3cc(C)ccc3c(N)n2)c1	6.74	6.47	6.54	6.72	6.85	6.89	6.60	6.51	–
COc1ccc(-c2cc3cc(C)ccc3c(N)n2)cc1	6.10	5.74	5.65	5.87	6.03	6.12	5.53	5.64	–
COc1ccccc1-c1cc2ccc(C)cc2c(N)n1	6.29	6.17	6.11	6.33	6.49	6.66	6.00	6.17	–
Cc1ccc2c(N)nc(-c3ccccc3F)cc2c1	6.24	5.97	5.82	6.15	6.26	6.34	5.74	5.80	–
COc1ccccc1-c1cc2cc(C)ccc2c(N)n1	6.31	6.10	5.95	6.17	6.36	6.46	< 5.52	6.03	–
Cc1ccc2cc(-c3ccccc3F)nc(N)c2c1	6.04	5.79	5.66	5.91	6.14	6.23	5.56	5.67	–
COc1cc(OC)cc(-c2cc3cc(C)ccc3c(N)n2)c1	6.74	6.39	6.33	6.62	6.74	6.80	6.37	6.42	–
COc1cc2cc(-c3cccc(C)c3)nc(N)c2cc1OC	6.24	5.95	5.81	5.63	6.10	5.75	5.60	5.64	–

Now from value to compound, other results behind:

pIC50 (OVCAR-3)	pIC50 (SK-MEL-28)	pIC50 (SNB-19)	pIC50 (HCT-116 [1])	pIC50 (MDA-MB-231)	pIC50 (CAKI-1)	pIC50 (PC-3)	pIC50 (PANC-1)	Compound	also measured
6.80	6.20	6.38	6.10	6.60	6.28	6.17	6.27	COc1cc2cc(-c3c(C)cccc3C)nc(N)c2cc1OC	–
7.15	6.96	7.03	7.19	7.23	7.17	6.72	6.96	COc1cccc(-c2cc3cc(N(C)C)ccc3c(N)n2)c1	–
7.80	7.49	7.55	7.64	7.68	7.64	7.62	7.74	Cc1cccc(-c2cc3ccc(N(C)C)cc3c(N)n2)c1.Cl	pIC50 (HCT-15 [2]): 7.68; Ratio IC50 (HCT-116 [3]): 0.91
7.60	7.35	7.24	7.54	7.57	7.42	7.32	7.59	COc1cc(OC)cc(-c2cc3ccc(N(C)C)cc3c(N)n2)c1	–
6.85	6.48	6.60	6.74	6.82	6.77	6.64	6.72	COc1ccc(-c2cc3ccc(N(C)C)cc3c(N)n2)cc1OC	–
7.38	7.29	7.28	7.38	7.52	7.33	7.15	7.24	COc1ccc(C)c(-c2cc3ccc(C)cc3c(N)n2)c1	–
7.12	6.92	6.92	7.13	7.29	7.32	6.92	7.10	Cc1ccc2cc(-c3c(C)cccc3C)nc(N)c2c1	–
6.82	6.46	6.59	6.72	6.82	6.92	6.62	6.62	Cc1ccc2c(N)nc(-c3ccccc3C)cc2c1	–
